Experimental data published in ChEMBL document CHEMBL3861962 (Eur J Med Chem, 2016).

Legend:
Cytochrome P450 3A4 [1] = target: T1, Cytochrome P450 3A4 (Homo sapiens, UniProt P08684); experiment: Drug metabolism assessed as human recombinant CYP3A4-mediated formation of N-(6-(2-hydroxyethoxy)-5-(2-hydroxyphenoxy)-2,2'-bipyrimidin-4-yl)-4-(perfluoropropan-2-yl)benzenesulfonamide at 5 uM in presence of NADPH after 30 mins by LC-MS/MS analysis; assay type: ADME; settings: recombinant enzyme, 0.5 h
Outline: (§1)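 Substrate at 5 μM final in 100 mM potassium phosphate, pH 7.4, incubated with human liver microsomes or baculovirus-expressed recombinant CYP3A4, 2D6 or 2C9. Reaction started with 1 mM NADPH and run 0, 15 and 30 min at 37 °C. Stopped with ice-cold acetonitrile containing labetalol internal standard, then centrifuged. Supernatant analysed by LC-MS/MS on a C18 column at 40 °C. Blank was enzyme without substrate.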

[2] = target: T2, Endothelin-1 receptor (Homo sapiens) (UniProt P25101); experiment: Agonist activity at ETA receptor in human SKNMC cells assessed as induction of Ca2+ mobilization at 100 nM by fluorimetric method relative to control; assay type: functional, cell-based; settings: SK-N-MC
T2 sequence (whole entry): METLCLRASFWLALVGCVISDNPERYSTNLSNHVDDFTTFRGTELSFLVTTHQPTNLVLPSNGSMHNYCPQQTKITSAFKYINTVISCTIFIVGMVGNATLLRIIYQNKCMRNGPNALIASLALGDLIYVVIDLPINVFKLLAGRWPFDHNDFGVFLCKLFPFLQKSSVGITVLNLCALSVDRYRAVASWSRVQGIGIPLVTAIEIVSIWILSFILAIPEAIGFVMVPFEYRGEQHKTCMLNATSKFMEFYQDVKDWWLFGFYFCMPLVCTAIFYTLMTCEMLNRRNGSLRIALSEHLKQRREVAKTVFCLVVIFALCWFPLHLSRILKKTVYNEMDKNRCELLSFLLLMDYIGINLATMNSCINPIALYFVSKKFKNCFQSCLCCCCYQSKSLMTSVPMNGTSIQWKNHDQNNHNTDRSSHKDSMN
Outline: (§2)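 ETA functional assay run by Cerep in human neuroblastoma SK-N-MC cells at 22 °C with fluorimetric read-out. Test solutions were 1, 10, 100 and 1000 nM. Agonist response is given as % of the control response to 100 nM endothelin-1. For antagonist mode, inhibition is given as % of the control endothelin-1 agonist response, with BQ-123 as reference antagonist.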

[3] = Drug metabolism in human liver microsomes assessed as formation of OH-substituted O-demethyl-4-(1,1,1,2,3,3,3-Heptafluoropropan-2-yl)-N-(6-(2-hydroxyethoxy)-5-(2-methoxyphenoxy)-2,2'-bipyrimidin-4-yl)benzenesulfonamide at 5 uM in presence of NADPH after 30 mins by LC-MS/MS analysis; assay type: ADME; settings: 0.5 h
Outline: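 Pooled human liver microsomes in 100 mM potassium phosphate, pH 7.4, with test compound at 5 μM final. Reaction started with 1 mM NADPH (final) and run at 37 °C in a shaking water bath for 0, 15 and 30 min. Stopped with an equal volume of ice-cold acetonitrile containing 0.6 μM labetalol as internal standard. Protein was spun out and the supernatant analysed by LC-MS/MS. Blank had no compound.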

[4] = Drug metabolism in human liver microsomes assessed as formation of N-(6-(2-hydroxyethoxy)-5-(2-hydroxyphenoxy)-2,2'-bipyrimidin-4-yl)-4-(perfluoropropan-2-yl)benzenesulfonamide at 5 uM in presence of NADPH after 30 mins by LC-MS/MS analysis; assay type: ADME; settings: 0.5 h; outline: as §1
[5] = target: T2, Endothelin-1 receptor (Homo sapiens); experiment: Antagonist activity at ETA receptor in human SKNMC cells assessed as inhibition of endothelin-1-mediated Ca2+ mobilization at 10 nM by fluorimetric method relative to control; assay type: functional, cell-based; settings: SK-N-MC; outline: as §2
Cytochrome P450 3A4 [6] = target: T1, Cytochrome P450 3A4; experiment: Drug metabolism assessed as human recombinant CYP3A4-mediated formation of OH-substituted O-demethyl-4-(1,1,1,2,3,3,3-Heptafluoropropan-2-yl)-N-(6-(2-hydroxyethoxy)-5-(2-methoxyphenoxy)-2,2'-bipyrimidin-4-yl)benzenesulfonamide at 5 uM in presence of NADPH after 30 mins by LC-MS/MS analysis; assay type: ADME; settings: recombinant enzyme, 0.5 h; outline: as §1
Cytochrome P450 2D6 = Cytochrome P450 2D6 (Homo sapiens, UniProt P10635); experiment: Drug metabolism assessed as human recombinant CYP2D6-mediated metabolite formation by measuring parent compound remaining at 5 uM in presence of NADPH after 30 mins by LC-MS/MS analysis; assay type: ADME; settings: recombinant enzyme, 0.5 h; outline: as §1
[7] = Drug metabolism in human liver microsomes assessed as formation of 4-(1,1,1,3,3,3-hexafluoro-2-hydroxypropan-2-yl)-N-(6-(2-hydroxyethoxy)-5-(2-methoxyphenoxy)-2,2'-bipyrimidin-4-yl)benzenesulfonamide at 5 uM in presence of NADPH after 30 mins by LC-MS/MS analysis; assay type: ADME; settings: 0.5 h; outline: as §1
[8] = Drug metabolism in human liver microsomes assessed as formation of 4-(1,1,1,3,3,3-hexafluoro-2-methoxypropan-2-yl)-N-(6-(2-hydroxyethoxy)-5-(2-hydroxyphenoxy)-2,2'-bipyrimidin-4-yl)benzenesulfonamide at 5 uM in presence of NADPH after 30 mins by LC-MS/MS analysis; assay type: ADME; settings: 0.5 h; outline: as §1
Cytochrome P450 3A4 [9] = target: T1, Cytochrome P450 3A4; experiment: Drug metabolism assessed as human recombinant CYP3A4-mediated formation of 4-(1,1,1,3,3,3-hexafluoro-2-hydroxypropan-2-yl)-N-(6-(2-hydroxyethoxy)-5-(2-methoxyphenoxy)-2,2'-bipyrimidin-4-yl)benzenesulfonamide at 5 uM in presence of NADPH after 30 mins by LC-MS/MS analysis; assay type: ADME; settings: recombinant enzyme, 0.5 h; outline: as §1
Cytochrome P450 3A4 [10] = target: T1, Cytochrome P450 3A4; experiment: Drug metabolism assessed as human recombinant CYP3A4-mediated formation of 4-(1,1,1,3,3,3-hexafluoro-2-methoxypropan-2-yl)-N-(6-(2-hydroxyethoxy)-5-(2-hydroxyphenoxy)-2,2'-bipyrimidin-4-yl)benzenesulfonamide at 5 uM in presence of NADPH after 30 mins by LC-MS/MS analysis; assay type: ADME; settings: recombinant enzyme, 0.5 h; outline: as §1

T1 sequence (P08684 whole entry): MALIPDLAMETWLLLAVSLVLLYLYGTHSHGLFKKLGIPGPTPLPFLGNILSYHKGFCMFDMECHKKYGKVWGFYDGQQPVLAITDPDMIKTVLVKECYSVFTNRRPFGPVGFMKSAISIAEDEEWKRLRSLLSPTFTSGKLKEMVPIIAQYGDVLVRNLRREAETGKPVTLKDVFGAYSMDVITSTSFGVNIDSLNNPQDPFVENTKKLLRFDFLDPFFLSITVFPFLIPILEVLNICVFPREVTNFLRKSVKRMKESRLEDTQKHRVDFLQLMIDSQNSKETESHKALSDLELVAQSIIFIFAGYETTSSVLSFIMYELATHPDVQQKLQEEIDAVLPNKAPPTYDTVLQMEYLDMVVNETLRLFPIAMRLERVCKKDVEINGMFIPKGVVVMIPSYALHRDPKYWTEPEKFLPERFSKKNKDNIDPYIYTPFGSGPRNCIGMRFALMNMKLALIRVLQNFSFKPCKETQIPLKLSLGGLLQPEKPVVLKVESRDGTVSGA
Cytochrome P450 2D6, sequence (P10635 whole entry): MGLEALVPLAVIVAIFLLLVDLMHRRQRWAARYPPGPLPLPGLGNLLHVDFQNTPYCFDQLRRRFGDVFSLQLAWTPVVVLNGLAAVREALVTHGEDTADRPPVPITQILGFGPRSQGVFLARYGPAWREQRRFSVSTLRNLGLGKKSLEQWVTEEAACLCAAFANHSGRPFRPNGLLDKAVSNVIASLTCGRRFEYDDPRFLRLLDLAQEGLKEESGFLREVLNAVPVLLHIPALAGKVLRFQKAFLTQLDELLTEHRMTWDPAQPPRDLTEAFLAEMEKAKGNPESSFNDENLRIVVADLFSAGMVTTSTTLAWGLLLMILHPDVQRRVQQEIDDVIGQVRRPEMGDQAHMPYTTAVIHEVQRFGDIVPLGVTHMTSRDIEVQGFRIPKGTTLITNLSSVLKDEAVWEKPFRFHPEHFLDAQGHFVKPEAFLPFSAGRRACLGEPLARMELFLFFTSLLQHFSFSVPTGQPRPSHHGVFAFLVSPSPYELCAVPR

Compound: COc1ccccc1Oc1c(NS(=O)(=O)c2ccc(C(F)(C(F)(F)F)C(F)(F)F)cc2)nc(-c2ncccn2)nc1OCCO
- Drug metabolism (Cytochrome P450 3A4 [1]): Metabolite_Detected
- Activity [2]: -1%
- Drug metabolism [3]: Metabolite_Detected
- Drug metabolism [4]: Metabolite_Detected
- inhibition [5]: 20%
- Drug metabolism (Cytochrome P450 3A4 [6]): Metabolite_Detected
- Stability (Cytochrome P450 2D6): > 99%

Compound: COc1ccccc1Oc1c(NS(=O)(=O)c2ccc(C(OC)(C(F)(F)F)C(F)(F)F)cc2)nc(-c2ncccn2)nc1OCCO
- Drug metabolism [7]: Metabolite_Detected
- Activity [2]: 0%
- Drug metabolism [8]: Metabolite_Detected
- inhibition [5]: 13%
- Drug metabolism (Cytochrome P450 3A4 [9]): Metabolite_Detected
- Drug metabolism (Cytochrome P450 3A4 [10]): Metabolite_Detected
- Stability (Cytochrome P450 2D6): > 99%
